High-throughput results as filed in PubChem BioAssay.
Rows were chosen to be rich in hits. Some 2.2% of all compounds tested hit in one or more screens of this group.
CSN deneddyl inh = inhibitors of human CSN-mediated cullin deneddylation; Purified CSN, SCF-Nedd8-OG deneddylation, fluorescence polarization; Q92905; inhibition, % at 12.5 µM; 0.38% of 360,000 active;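 active means pattern-corrected inhibition above about 35%, with an unprinted fluorescence ratio check between 0.5 and 1.5, limit read from the data, passing the limit was not always enough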
Target sequence (Q92905 whole entry, looked up, one chain of several): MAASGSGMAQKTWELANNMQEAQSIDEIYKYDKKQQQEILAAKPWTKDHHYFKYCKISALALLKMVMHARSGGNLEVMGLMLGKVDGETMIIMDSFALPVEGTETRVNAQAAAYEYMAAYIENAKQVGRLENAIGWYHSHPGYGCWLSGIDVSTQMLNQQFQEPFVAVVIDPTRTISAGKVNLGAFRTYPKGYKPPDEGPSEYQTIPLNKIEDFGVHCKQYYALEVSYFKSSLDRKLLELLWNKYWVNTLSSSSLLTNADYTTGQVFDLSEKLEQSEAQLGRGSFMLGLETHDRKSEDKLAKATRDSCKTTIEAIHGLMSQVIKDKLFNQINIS
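Assay system: purified human Csn5 enzyme expressed in HEK293T cells; Input: 0.24 nM Csn5 enzyme, final concentration; Reagent: 10 nM SCFSkp2-Nedd8OG; Compound dosing: 12.5 µM single point; Times: reaction 90 min, room temperature; Technique: fluorescence polarization readout.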
HNF4A DNA FP = change in binding of human HNF4 alpha to DNA; 0.3% of 360,000 active; activity change, % at 10 µM; HNF4a-FITC DNA binding, fluorescence polarization, 1 h; in the data active means activity change above about 30%, passing the limit was not always enough
Exocytosis inh = lytic granule exocytosis inhibition; inhibition, % at 10 µM; TALL-104 LAMP-1 surface exposure, flow cytometry; cells stimulated with thapsigargin and PMA; 0.66% of 360,000 active;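 active means inhibition above about 55%, limit read from the data; inconclusive means no clear call, values can overlap the other calls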
Myeloid diff 2 = compounds promoting myeloid differentiation. ER-HoxA9 myeloid progenitors, lysozyme-GFP differentiation, flow cytometry. calls only at 10 µM. 1% of 360,000 active;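 active means normalized GFP-positive differentiation at or above the plate's own cutoff, the solvent-only control mean plus 3 SD; inconclusive means no clear call, values can overlap the other calls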;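 further: cells exposed to compound for four days before flow analysis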
Each line names hits and unclear results; the compound was inactive in the other large screens.

O=c1c2c(nc3cc(-c4ccccc4)[nH]n13)CCS2	none
N#C/C(=C/c1ccc(-c2ccc(S(N)(=O)=O)cc2)o1)c1nc2ccccc2s1	Myeloid diff 2 active
CCCN(C1CCS(=O)(=O)C1)S(=O)(=O)c1cc(OC)ccc1OC (centres undefined)	none
Cc1ccc(-n2c(-c3ccc(Cl)cc3)n[nH]c2=S)c(C)c1	Myeloid diff 2 active
O=C(CN1C(=O)NC2(CCCC2)C1=O)NNC(=O)c1ccc(Cl)cc1	none
O=Cc1cnc2ccccc2c1-c1ccccc1	Exocytosis inh 79.9
O=C(Nn1cnc2ccccc2c1=O)c1c(F)cccc1F	none
CC1CN(CCCCOc2ccc(Cl)c3ccccc23)CC(C)O1 (centres undefined)	none
Cc1ccc(NC(=O)CN(C)C(=O)COC(=O)c2ccc(NC(=O)CC#N)cc2)cc1	none
Cc1ccccc1NS(=O)(=O)c1ccc(C(=O)OCC(=O)NCC(C)C)cc1	HNF4A DNA FP 31.2
O=C(CSc1ncnc2nc[nH]c12)N1CCN(c2ccccc2)CC1	Myeloid diff 2 active
O=C(COC(=O)c1cccs1)NCC1CCCO1 (centres undefined)	none
O=C1c2ccccc2-c2onc3c(N4CCN(CCO)CC4)cc(N4CCN(C(=O)c5ccco5)CC4)c1c23	Myeloid diff 2 active
O=c1[nH]c2ccccc2nc1/C=C/c1ccc(O)cc1	HNF4A DNA FP 36.4, Myeloid diff 2 active
Cn1nnc2c(C(N)=O)ncn2c1=O	Myeloid diff 2 active
CN1C(=O)CC(c2cn(Cc3ccccc3)c3ccccc23)C1=O (centres undefined)	Myeloid diff 2 active
CN(c1ccc(OCC(=O)OCC(=O)c2c(N)n(C)c(=O)n(C)c2=O)cc1)S(=O)(=O)c1ccc2ccccc2c1	Exocytosis inh 69.2
CC(NC(=O)CSc1nc(C2CC2)n(-c2ccccc2)n1)c1ccco1 (centres undefined)	none
Cc1c(C(=O)NCc2ccc3c(c2)OCCO3)sc(=O)n1Cc1ccccc1C(F)(F)F	Myeloid diff 2 active
O=C(NCc1ccc(F)cc1)c1cc(C2CCCN(C(=O)CCCc3ccccc3)C2)on1 (centres undefined)	none
N#Cc1ccccc1NC(=O)CSc1nnc(-c2ccccc2)n1-c1ccccc1	none
Cc1ccc(C)c(OCC(=O)Nc2ccc(N3CCOCC3)cc2N2CCOCC2)c1	none
COc1ccc(N/C=C\C(=O)c2ccc(C)cc2)cc1OC	none
NC(=O)C1=C[C@@H](c2csc3ccccc23)C[C@@H](OCCCCO)O1	Myeloid diff 2 active
COc1cc(OC)c(OC)cc1/C=C1\Oc2cc(OCC(=O)N3Cc4ccccc4C[C@H]3C(=O)O)ccc2C1=O	HNF4A DNA FP 61
Cc1cc2c(cc1S(=O)(=O)NC1CCCCC1C)OCC(=O)N2 (centres undefined)	none
COC(=O)N/N=C(\CCC(=O)O)c1cccs1	CSN deneddyl inh 90
Cn1ccc2c(-c3ccc4c(c3)OCCO4)cc3c(c21)C1CCC3C1 (centres undefined)	CSN deneddyl inh 116.8
CCn1c2ccccc2c2cc(/C=N/NC(=O)c3cccc(C)c3)ccc21	CSN deneddyl inh 45.3
CN(C)CCNC(=O)c1ccc2c(=O)n(Cc3ccc(Cl)cc3)c(=S)[nH]c2c1	Myeloid diff 2 active
COC(=O)c1ccccc1N/C=C1\CCc2c(c(C)nn2-c2ccccn2)C1=O	Exocytosis inh 65
COc1ccc(-c2sc3cc4c(cc3c2C#Cc2ccc(N)cc2)OCO4)cc1	none
CN(C)CCOC(c1ccccc1)c1ccccc1 (tested in a mixture with another compound)	Myeloid diff 2 active (no result: HNF4A DNA FP, Exocytosis inh)
O=C(COC(=O)c1ccc(O)cc1)NCC1COc2ccccc2O1 (centres undefined)	none
CN(C)c1ccc(/C=C(/C#N)C(=O)Nc2nc3c(s2)CCN(Cc2ccccc2)C3)cc1	Myeloid diff 2 active
CCCC1=NN2C(=N)/C(=C\c3ccc(SCc4ccco4)o3)C(=O)N=C2S1	CSN deneddyl inh 76
COc1cc([N+](=O)[O-])ccc1-c1ccc(/C=N/NC(=O)OC(C)(C)C)o1	none
Cc1ccc(C(=O)/C=C/c2ccc(-c3ccc(C)cc3)o2)cc1	Exocytosis inh 72
O=C1OC(c2ccccc2)(c2ccccc2)c2ccccc21	none
CCCC1NC(=O)c2cccnc2-n2c1nc1ccc(Cl)cc1c2=O (centres undefined)	none
CC(=O)Nc1ccc2nc3c(=O)n(C)c(=O)n(C)c3nc2c1	Myeloid diff 2 active
COc1ccccc1N(CC1CO1)S(=O)(=O)c1ccc(C)cc1 (centres undefined)	none
COc1ccc(Cc2nc3ccccc3n2CC(=O)N/N=C/c2ccc(C)cc2O)cc1OC	CSN deneddyl inh 60, HNF4A DNA FP 39
O=C(/C=C/c1ccccc1)NCC(=O)N/N=C/c1ccco1	Exocytosis inh 76
O=Cc1cccnc1SCc1ccccc1	Exocytosis inh 64.4
Cc1c(C(=O)NCc2cccs2)sc(=O)n1Cc1ccc(S(=O)(=O)N(C)C)cc1	none
O=C(C1CCC(=O)N(C2CCCC2)C1)N1CCN(Cc2cccc(F)c2)CC1 (centres undefined)	Myeloid diff 2 active
CCOC(=O)c1c(NC(=O)CSc2nc3ccccc3o2)sc(C)c1C	none
Cc1ccccc1S(=O)(=O)Cc1ccc(C(=O)NCCN(C)Cc2ccccc2)o1	Myeloid diff 2 active
CC(C)(C)c1ccc(Oc2ccc(NC(=O)c3ccco3)cn2)cc1	Myeloid diff 2 active
O=C(NCc1ccccc1C(F)(F)F)c1cccc2c1C(=O)c1ccc(N3CCOCC3)cc1S2(=O)=O	none
CC(=O)c1ccc(NC(=S)N2CCCC2)cc1	none (no result: Myeloid diff 2)
N#C/C(=C\c1ccccn1)c1nc2ccccc2s1	Myeloid diff 2 active
O=C(OCC(=O)N1CCN(c2ccc(F)cc2)CC1)c1cnc2ccccc2n1	none
CCOC(=O)c1c(CSC(=N)N)n(-c2ccc(Br)cc2)c2cc(Br)c(OC(C)=O)cc12	none
O=C(COC(=O)c1ccc[nH]c1=O)NC1CCCCCC1	none
CCN1CC=C2C(C#N)=C(N)C(C#N)(C#N)C(CCc3ccccc3)C2C1 (centres undefined)	none
CCOC(=O)c1c(C)[nH]c(C)c1C(=O)COC(=O)/C=C/c1ccc(OC(F)F)cc1	Myeloid diff 2 active
CC(NCc1ccc(OCc2ccc(Cl)cc2)cc1)C(O)c1ccccc1 (centres undefined)	Exocytosis inh 67
CC(=O)NCC(=O)OCC(=O)c1ccccc1	Myeloid diff 2 active
CCCN(C(=O)CSc1ccccc1C(=O)O)C1CCS(=O)(=O)C1 (centres undefined)	none
COc1ccc2c(c1)c1nc3ccccc3nc1n2CCn1c(=O)oc2ccccc21	none
CCNC(=O)C1(C)CCN(C(=O)c2ccc(OC)c(OC)c2)C1 (centres undefined)	none
O=C(CN1C(=O)c2ccccc2C1=O)c1ccccc1	none
COc1ccc(C(CC(=O)N2CCCC2)c2c(OC)cc(OC)c3c(-c4ccccc4)cc(=O)oc23)cc1 (centres undefined)	CSN deneddyl inh 36
COc1ccc(N2CC(C(=O)Nc3nc4ccc(F)cc4s3)CC2=O)c(OC)c1 (centres undefined)	none
Cc1ccc2c(c1)c1c3n2CCCN(Cc2ccccc2)C3CCC1 (centres undefined)	Myeloid diff 2 active
